Measured values published in ChEMBL document CHEMBL1145968, “3-(alphaR)-alpha-((2S,5R)-4-allyl-2,5-dimethyl-1-piperazinyl)-3-hydroxybenzyl)-N-alkyl-N-arylbenzamides: potent, non-peptidic agonists of both the micro and delta opioid receptors” (J Med Chem, 2003).

Key:
[1] = organism: Mus musculus; assay: Inhibition of the electrically induced muscle contractions was determined using the mouse vas deferens; assay type: functional
Outline: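 Vas deferens segments in Krebs buffer, placed between platinum electrodes with isometric force recording at 0.5 g resting tension. Stimulated with 400 ms trains (1 ms pulses, 10 Hz, supramaximal voltage). Cumulative concentrations were each allowed maximal effect before the next.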

[2] = organism: Cavia porcellus; assay: Inhibition of the electrically induced muscle contractions was determined using the guinea pig ileum; assay type: functional
Outline: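 Intact ileum segments (about 3 cm) suspended under 1 g tension in modified Krebs buffer containing 1.20 mM MgSO4. Field-stimulated with square-wave pulses at 0.1 Hz, 0.5 ms, supramaximal voltage. Cumulative concentrations were each given time for maximal response before the next.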

[3] = target: Delta-type opioid receptor (Rattus norvegicus, UniProt P33533); assay: Binding affinity of compound evaluated for Opioid receptor delta 1 isolated from rat brain
Sequence of Delta-type opioid receptor (P33533 whole entry): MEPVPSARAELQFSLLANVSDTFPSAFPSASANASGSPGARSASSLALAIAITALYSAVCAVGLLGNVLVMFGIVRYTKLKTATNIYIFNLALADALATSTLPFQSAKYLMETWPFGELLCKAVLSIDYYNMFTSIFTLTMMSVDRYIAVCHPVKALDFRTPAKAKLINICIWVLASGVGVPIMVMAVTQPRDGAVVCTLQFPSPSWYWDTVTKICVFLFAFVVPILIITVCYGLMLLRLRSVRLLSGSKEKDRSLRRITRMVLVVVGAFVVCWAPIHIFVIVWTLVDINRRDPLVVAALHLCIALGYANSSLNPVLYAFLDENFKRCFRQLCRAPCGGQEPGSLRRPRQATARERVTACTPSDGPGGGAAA

| Structure (SMILES) | EC50 ([1]; Mus musculus) [nM] | EC50 ([2]; Cavia porcellus, Ileum) [nM] | Ki [3] [nM] | EC50 [1] [nM] | EC50 [2] [nM] |
| --- | --- | --- | --- | --- | --- |
| C=CCN1C[C@H](C)N([C@@H](c2cccc(O)c2)c2cccc(C(=O)N(CC)c3ccccc3)c2)C[C@H]1C | 0.96 | 0.94 | 2.17 |  |  |
| C=CCN1C[C@H](C)N([C@@H](c2cccc(O)c2)c2cccc(C(=O)N(CC)c3ccc(F)cc3)c2)C[C@H]1C | 1.4 | 4 |  |  |  |
| C=CCN1C[C@H](C)N([C@@H](c2cccc(O)c2)c2cccc(C(=O)N(C)c3ccc(OC)cc3)c2)C[C@H]1C | 0.36 | 1.1 | 2.01 |  |  |
| C=CCN1C[C@H](C)N([C@H](c2cccc(O)c2)c2cccc(C(=O)N(C)c3ccccc3)c2)C[C@H]1C | 0.47 | 1.22 |  |  |  |
| C=CCN1C[C@H](C)N([C@@H](c2cccc(O)c2)c2cccc(C(=O)N(CCC)c3ccc(F)cc3)c2)C[C@H]1C | 0.68 | 1050 | 2.75 |  |  |
| C=CCN1C[C@H](C)N([C@@H](c2cccc(O)c2)c2cccc(C(=O)N(C)CCc3ccccc3)c2)C[C@H]1C | 0.34 | 6.6 |  |  |  |
| C=CCN1C[C@H](C)N([C@@H](c2cccc(O)c2)c2cccc(C(=O)N3CCCc4ccccc43)c2)C[C@H]1C | 1.05 | 11.5 | 1.18 |  |  |
| C=CCN1C[C@H](C)N([C@@H](c2cccc(O)c2)c2cccc(C(=O)N(C)c3cccc(F)c3)c2)C[C@H]1C (stereo in doubt; 24) |  |  | 0.18 | 0.79 | 3.4 |
| C=CCN1C[C@H](C)N([C@H](c2cccc(O)c2)c2cccc(C(=O)N(CC)CC)c2)C[C@H]1C | 5.85 | 4.35 | 2.1 |  |  |
| C=CCN1C[C@H](C)N([C@@H](c2cccc(O)c2)c2cccc(C(=O)N(CCCC)c3ccccc3)c2)C[C@H]1C | 1.7 | 41 |  |  |  |
| C=CCN1C[C@H](C)N(C(c2ccc(C(=O)N(CC)CC)cc2)c2cccc(O)c2)C[C@H]1C (single isomer, unassigned) | 0.2 | 150 | 1.8 |  |  |
| C=CCN1C[C@H](C)N([C@@H](c2cccc(O)c2)c2cccc(C(=O)N(C)c3cccc(F)c3)c2)C[C@H]1C (stereo in doubt; 32) |  |  | 11.4 | 25.3 | 1800 |
| C=CCN1C[C@H](C)N([C@@H](c2cccc(O)c2)c2cccc(C(=O)N(C)c3ccc(Cl)cc3)c2)C[C@H]1C | 2.6 | 4.9 | 2.73 |  |  |
| C=CCN1C[C@H](C)N([C@@H](c2cccc(O)c2)c2cccc(C(=O)N(c3ccccc3)C3CC3)c2)C[C@H]1C | 1.42 | 1.23 | 1.92 |  |  |
| C=CCN1C[C@H](C)N([C@@H](c2cccc(O)c2)c2cccc(C(=O)N(C)Cc3ccccc3)c2)C[C@H]1C | 5.6 | 6.07 |  |  |  |
| C=CCN1C[C@H](C)N([C@@H](c2cccc(O)c2)c2cccc(C(=O)N(C)c3ccc(F)cc3)c2)C[C@H]1C | 1.1 | 0.67 | 1.4 |  |  |
| C=CCN1C[C@H](C)N([C@@H](c2cccc(O)c2)c2cccc(C(=O)N(C)c3ccccc3)c2)C[C@H]1C | 1.7 | 59.5 | 1.37 |  |  |
| C=CCN1C[C@H](C)N([C@@H](c2cccc(O)c2)c2cccc(C(=O)N(C)c3ccc([N+](=O)[O-])cc3)c2)C[C@H]1C | 2.3 | 4.1 |  |  |  |
| C=CCN1C[C@H](C)N([C@@H](c2cccc(O)c2)c2cccc(C(=O)N(C)c3ccccc3F)c2)C[C@H]1C | 0.69 | 4.1 |  |  |  |
| C=CCN1C[C@H](C)N([C@@H](c2cccc(O)c2)c2cccc(C(=O)N(C)c3ccccc3C(F)(F)F)c2)C[C@H]1C | 0.95 | 5.6 |  |  |  |
| C=CCN1C[C@H](C)N([C@@H](c2cccc(O)c2)c2cccc(C(=O)N(CCC)c3ccccc3)c2)C[C@H]1C | 2.4 | 18 | 1.26 |  |  |
